In ChEMBL document CHEMBL1152519, “Synthesis, structural activity-relationships, and biological evaluation of novel amide-based allosteric binding site antagonists in NR1A/NR2B N-methyl-D-aspartate receptors” (Bioorg Med Chem, 2009):
Active and inactive are the calls of the source. The calls are words filed in the database; no cut-off is given here.

Key:
[1] = target: Ionotropic glutamate receptor NMDA 1/2D (Rattus norvegicus, UniProt P35439+Q62645); assay: Antagonist activity at rat recombinant NR1/NR2D receptor expressed in Xenopus laevis oocytes assessed as inhibition of glutamate/glycine-induced current by two electrode voltage clamp method; assay type: functional, cell-based, Oocyte
Chain of Ionotropic glutamate receptor NMDA 1/2D (Q62645 whole entry, other chains not shown, the tested form may be a part): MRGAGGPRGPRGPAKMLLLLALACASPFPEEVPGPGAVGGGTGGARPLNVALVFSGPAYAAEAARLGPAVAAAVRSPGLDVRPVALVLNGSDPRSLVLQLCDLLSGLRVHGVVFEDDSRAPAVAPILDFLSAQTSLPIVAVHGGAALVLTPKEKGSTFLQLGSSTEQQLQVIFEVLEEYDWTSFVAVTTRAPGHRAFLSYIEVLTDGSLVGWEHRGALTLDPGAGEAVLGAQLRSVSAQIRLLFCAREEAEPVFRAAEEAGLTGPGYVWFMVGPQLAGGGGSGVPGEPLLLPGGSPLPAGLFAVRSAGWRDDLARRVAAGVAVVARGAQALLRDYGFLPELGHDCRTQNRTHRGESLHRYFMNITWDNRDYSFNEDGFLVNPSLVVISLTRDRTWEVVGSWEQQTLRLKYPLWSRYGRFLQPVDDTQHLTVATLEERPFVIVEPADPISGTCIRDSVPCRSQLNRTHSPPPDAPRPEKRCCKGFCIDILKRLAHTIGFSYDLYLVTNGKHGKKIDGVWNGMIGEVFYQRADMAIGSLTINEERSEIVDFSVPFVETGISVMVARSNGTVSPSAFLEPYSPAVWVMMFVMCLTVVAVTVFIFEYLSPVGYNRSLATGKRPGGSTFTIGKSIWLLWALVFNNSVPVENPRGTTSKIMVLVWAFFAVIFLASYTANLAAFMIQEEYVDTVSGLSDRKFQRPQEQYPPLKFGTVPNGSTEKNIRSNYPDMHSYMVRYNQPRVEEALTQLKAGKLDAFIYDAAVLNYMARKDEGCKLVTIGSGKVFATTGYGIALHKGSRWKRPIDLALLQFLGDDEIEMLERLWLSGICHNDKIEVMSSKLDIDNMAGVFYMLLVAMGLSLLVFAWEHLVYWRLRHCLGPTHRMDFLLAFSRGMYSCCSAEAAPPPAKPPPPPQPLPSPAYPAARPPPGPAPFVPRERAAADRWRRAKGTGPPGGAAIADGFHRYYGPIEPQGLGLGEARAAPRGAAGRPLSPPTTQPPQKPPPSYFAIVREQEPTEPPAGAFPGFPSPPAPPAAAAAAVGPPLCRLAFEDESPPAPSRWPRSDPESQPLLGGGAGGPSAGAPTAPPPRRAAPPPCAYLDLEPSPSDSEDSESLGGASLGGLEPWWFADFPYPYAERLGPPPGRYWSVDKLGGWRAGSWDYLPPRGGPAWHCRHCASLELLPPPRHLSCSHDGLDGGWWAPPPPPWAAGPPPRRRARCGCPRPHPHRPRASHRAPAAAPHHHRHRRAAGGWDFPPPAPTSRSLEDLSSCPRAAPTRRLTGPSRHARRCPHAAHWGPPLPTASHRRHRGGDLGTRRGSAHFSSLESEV
How it was run: (§1)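 Xenopus oocytes expressing NR1/NR2 (wild type or amino terminal domain deletion mutant) recorded by TEVC at −40 mV, room temperature, pH 7.4–7.6, with EDTA 10 μM. Maximal glutamate/glycine applied alone, then with 5–8 successive compound concentrations. Leak-corrected; responses under 50 nA excluded. IC50 from fitted composite curve. NR1/NR2A oocytes were pre-incubated in 50 μM BAPTA-AM.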

MDCK [2] = assay: Apparent permeability from apical to basolateral side of MDR1-expressing MDCK cells at 5 uM after 2 hrs by LC-MS/MS analysis; assay type: ADME, cell-based, Canis lupus familiaris; conditions: dog
How it was run: (§2)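 MDR1-MDCK monolayers grown 7–11 days on Transwells. Compound at 5 μM in HBSS pH 7.4 (final DMSO ≤1%) added apically (A–B) or basally (B–A). Incubated 2 h at 37 °C; both compartments quantified by LC–MS/MS against a >4-point calibration. Papp given in ×10−6 cm/s; efflux ratio = B–A/A–B. Duplicates.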

MDCK [3] = assay: Apparent permeability from basolateral to apical side of MDR1-expressing MDCK cells at 5 uM after 2 hrs by LC-MS/MS analysis; assay type: ADME, cell-based, Canis lupus familiaris; conditions: dog; how it was run: as §2
[4] = target: Glutamate receptor ionotropic, kainate 2 (Rattus norvegicus) (UniProt P42260); assay: Antagonist activity at rat recombinant GluR6 expressed in Xenopus laevis oocytes assessed as inhibition of concanavalin A/glutamate-induced current at 3 uM by two electrode voltage clamp method; assay type: functional, cell-based; conditions: Oocyte
Chain of Glutamate receptor ionotropic, kainate 2 (Rattus norvegicus) (P42260 whole entry): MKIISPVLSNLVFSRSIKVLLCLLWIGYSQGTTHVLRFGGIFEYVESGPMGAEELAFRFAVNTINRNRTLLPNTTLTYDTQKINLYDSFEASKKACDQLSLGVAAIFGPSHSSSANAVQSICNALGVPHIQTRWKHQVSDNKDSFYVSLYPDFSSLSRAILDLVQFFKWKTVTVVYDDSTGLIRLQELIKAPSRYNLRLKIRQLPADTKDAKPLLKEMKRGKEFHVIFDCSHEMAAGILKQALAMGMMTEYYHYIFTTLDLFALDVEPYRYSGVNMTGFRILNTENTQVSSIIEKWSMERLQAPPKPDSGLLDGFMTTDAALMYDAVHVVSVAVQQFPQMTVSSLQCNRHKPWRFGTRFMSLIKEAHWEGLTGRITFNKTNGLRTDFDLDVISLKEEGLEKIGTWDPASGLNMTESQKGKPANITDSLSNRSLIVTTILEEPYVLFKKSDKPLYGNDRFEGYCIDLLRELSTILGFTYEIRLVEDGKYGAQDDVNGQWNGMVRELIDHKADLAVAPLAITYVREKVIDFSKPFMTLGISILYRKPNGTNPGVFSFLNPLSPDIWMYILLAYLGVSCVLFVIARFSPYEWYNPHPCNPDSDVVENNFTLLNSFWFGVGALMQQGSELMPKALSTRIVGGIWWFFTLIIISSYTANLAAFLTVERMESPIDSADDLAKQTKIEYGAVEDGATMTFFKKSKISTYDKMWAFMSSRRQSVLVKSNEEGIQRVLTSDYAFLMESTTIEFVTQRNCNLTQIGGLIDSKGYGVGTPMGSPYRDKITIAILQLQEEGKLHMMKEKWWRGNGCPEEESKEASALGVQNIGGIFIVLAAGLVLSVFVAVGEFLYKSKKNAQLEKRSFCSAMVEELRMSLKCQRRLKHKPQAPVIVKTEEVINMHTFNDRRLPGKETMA
How it was run: (§3)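 Oocytes expressing homomeric GluR6 (5–10 ng cRNA) pretreated 5 min with 10 μM concanavalin-A. Currents evoked by 100 μM glutamate at −40 mV, with or without 3 μM compound, and given as percent of control. Mean ± SEM of 4–10 oocytes; paired t-test.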

[5] = target: Glutamate NMDA receptor; Grin1/Grin2b (Rattus norvegicus, UniProt P35439+Q00960); assay: Antagonist activity at wild type rat NR1/NR2B receptor expressed in Xenopus laevis oocytes assessed as inhibition of glutamate/glycine-induced current by two electrode voltage clamp method; assay type: functional, cell-based, Oocyte; how it was run: as §1
Oocyte = assay: Antagonist activity at rat NR1/NR2B receptor deltaATD mutant expressed in Xenopus laevis oocytes assessed as inhibition of glutamate/glycine-induced current at 0.01 to 100 uM by two electrode voltage clamp method; assay type: functional, cell-based
How it was run: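 Oocytes express NR1/NR2B amino-terminal-domain mutants (mouse D101A point mutant; rat ATD deletion). Concentration–effect curves were recorded by two-electrode voltage clamp at −40 mV and 23 °C, with 50 μM glutamate plus 30 μM glycine. Each step is compound plus agonists, expressed relative to agonists alone.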

[6] = target: Glutamate receptor 1 (Rattus norvegicus) (UniProt P19490); assay: Antagonist activity at rat recombinant GluR1 expressed in Xenopus laevis oocytes assessed as inhibition of glutamate-induced current at 3 uM by two electrode voltage clamp method relative to control; assay type: functional, cell-based; conditions: Oocyte
Chain of Glutamate receptor 1 (Rattus norvegicus) (P19490 whole entry): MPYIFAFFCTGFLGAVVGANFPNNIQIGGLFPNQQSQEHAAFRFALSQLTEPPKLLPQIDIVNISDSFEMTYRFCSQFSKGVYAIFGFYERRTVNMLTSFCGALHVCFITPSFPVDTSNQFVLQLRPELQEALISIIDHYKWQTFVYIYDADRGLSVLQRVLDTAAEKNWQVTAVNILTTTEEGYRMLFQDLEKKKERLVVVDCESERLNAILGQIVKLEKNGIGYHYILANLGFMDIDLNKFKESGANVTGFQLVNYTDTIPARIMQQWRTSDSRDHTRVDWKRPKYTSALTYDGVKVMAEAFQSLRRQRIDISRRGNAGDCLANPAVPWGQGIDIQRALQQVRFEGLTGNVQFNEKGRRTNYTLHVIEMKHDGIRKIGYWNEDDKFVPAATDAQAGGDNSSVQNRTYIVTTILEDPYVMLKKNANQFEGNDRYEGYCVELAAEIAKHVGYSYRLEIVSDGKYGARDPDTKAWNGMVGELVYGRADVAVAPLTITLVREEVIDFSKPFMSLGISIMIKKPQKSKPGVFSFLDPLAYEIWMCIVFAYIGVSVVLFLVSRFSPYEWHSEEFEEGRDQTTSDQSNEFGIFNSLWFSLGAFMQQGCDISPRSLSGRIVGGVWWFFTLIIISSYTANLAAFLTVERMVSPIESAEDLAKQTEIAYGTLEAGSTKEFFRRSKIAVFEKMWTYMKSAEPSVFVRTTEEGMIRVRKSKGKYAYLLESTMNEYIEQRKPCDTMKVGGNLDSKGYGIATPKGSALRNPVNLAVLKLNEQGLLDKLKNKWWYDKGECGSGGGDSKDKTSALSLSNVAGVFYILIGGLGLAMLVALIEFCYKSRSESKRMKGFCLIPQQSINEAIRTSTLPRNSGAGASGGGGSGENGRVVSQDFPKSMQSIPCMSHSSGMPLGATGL
How it was run: (§4)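 GluR1 homomers expressed from 5–10 ng cRNA in Xenopus oocytes. Clamped at −40 mV. Currents evoked by 100 μM glutamate with 3 μM compound, expressed as % of control without compound. Mean ± SEM, 4–10 oocytes; paired t-test.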

[7] = target: Glutamate receptor ionotropic, NMDA 1/NMDA 2B (Mus musculus) (UniProt P35438+Q01097); assay: Antagonist activity at mouse recombinant NR1/NR2B receptor expressed in Xenopus laevis oocytes assessed as inhibition of glutamate/glycine-induced current at 3 uM by two electrode voltage clamp method; assay type: functional, cell-based; conditions: Oocyte
[8] = target: Glutamate NMDA receptor; Grin1/Grin2a (Rattus norvegicus) (UniProt P35439+Q00959); assay: Antagonist activity at rat recombinant NR1/NR2A receptor expressed in Xenopus laevis oocytes assessed as inhibition of glutamate/glycine-induced current at 3 uM by two electrode voltage clamp method relative to control; assay type: functional, cell-based; conditions: Oocyte
How it was run: (§5)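 Xenopus oocytes injected with NR1-1a (3–5 ng) plus NR2A, 2B, 2C or 2D cRNA (7–10 ng), kept at 15 °C. Voltage clamp at −40 mV. Responses to 50 μM glutamate + 30 μM glycine with 3 μM compound, as % of response without compound. NR2A oocytes pre-loaded with 50 μM BAPTA-AM. Mean ± SEM, 4–10 oocytes; paired t-test.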

[9] = target: Glutamate NMDA receptor; Grin1/Grin2c (Rattus norvegicus, UniProt P35439+Q00961); assay: Antagonist activity at rat recombinant NR1/NR2C receptor expressed in Xenopus laevis oocytes assessed as inhibition of glutamate/glycine-induced current by two electrode voltage clamp method; assay type: functional, cell-based, Oocyte; how it was run: as §1
[10] = target: Glutamate receptor 1 (Rattus norvegicus) (UniProt P19490); assay: Antagonist activity at rat recombinant GluR1 expressed in Xenopus laevis oocytes assessed as inhibition of glutamate-induced current at 3 uM by two electrode voltage clamp method; assay type: functional, cell-based; conditions: Oocyte; how it was run: as §4
[11] = target: T1, Glutamate NMDA receptor; Grin1/Grin2b (Rattus norvegicus) (UniProt P35439+Q00960); assay: Antagonist activity at rat recombinant NR1/NR2B receptor expressed in Xenopus laevis oocytes assessed as inhibition of glutamate/glycine-induced current at 3 uM by two electrode voltage clamp method; assay type: functional, cell-based; conditions: Oocyte
How it was run: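 Oocytes (stage V–VI, Xenopus laevis) injected with NR1 and NR2 cRNA, held 1–7 d at 15 °C. TEVC at −40 mV, 23 °C, in 90 NaCl/1 KCl/10 HEPES/0.5 BaCl2 (mM) plus 10 μM EDTA. Current to 50 μM glutamate plus 30 μM glycine with 3 μM compound, given as percent of control; 4–10 oocytes.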

[12] = target: T1, Glutamate NMDA receptor; Grin1/Grin2b (Rattus norvegicus); assay: Antagonist activity at rat recombinant NR1/NR2B receptor expressed in Xenopus laevis oocytes assessed as voltage-independent inhibition of glutamate/glycine-induced current at 0.054 uM by two electrode voltage clamp method; assay type: functional, cell-based; conditions: Oocyte
How it was run: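 Rat NR1/NR2B oocytes were voltage clamped and the current–voltage relation recorded for 50 μM glutamate plus 30 μM glycine, with and without 0.054 μM compound coapplied; n = 5.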

[13] = target: Glutamate receptor ionotropic, kainate 2 (Rattus norvegicus) (UniProt P42260); assay: Antagonist activity at rat recombinant GluR6 expressed in Xenopus laevis oocytes assessed as inhibition of concanavalin A/glutamate-induced current at 3 uM by two electrode voltage clamp method relative to control; assay type: functional, cell-based; conditions: Oocyte; how it was run: as §3
hERG (KCNH2) = hERG (KCNH2) (Homo sapiens, UniProt Q12809); assay: Displacement of [3H]astemizole from human recombinant ERG expressed in HEK293 cells at 10 uM; assay type: cell-based; conditions: HEK293 cells expressing human recombinant ERG, probe [3H]astemizole, read-out: Activity
Chain of hERG (KCNH2) (Q12809 whole entry): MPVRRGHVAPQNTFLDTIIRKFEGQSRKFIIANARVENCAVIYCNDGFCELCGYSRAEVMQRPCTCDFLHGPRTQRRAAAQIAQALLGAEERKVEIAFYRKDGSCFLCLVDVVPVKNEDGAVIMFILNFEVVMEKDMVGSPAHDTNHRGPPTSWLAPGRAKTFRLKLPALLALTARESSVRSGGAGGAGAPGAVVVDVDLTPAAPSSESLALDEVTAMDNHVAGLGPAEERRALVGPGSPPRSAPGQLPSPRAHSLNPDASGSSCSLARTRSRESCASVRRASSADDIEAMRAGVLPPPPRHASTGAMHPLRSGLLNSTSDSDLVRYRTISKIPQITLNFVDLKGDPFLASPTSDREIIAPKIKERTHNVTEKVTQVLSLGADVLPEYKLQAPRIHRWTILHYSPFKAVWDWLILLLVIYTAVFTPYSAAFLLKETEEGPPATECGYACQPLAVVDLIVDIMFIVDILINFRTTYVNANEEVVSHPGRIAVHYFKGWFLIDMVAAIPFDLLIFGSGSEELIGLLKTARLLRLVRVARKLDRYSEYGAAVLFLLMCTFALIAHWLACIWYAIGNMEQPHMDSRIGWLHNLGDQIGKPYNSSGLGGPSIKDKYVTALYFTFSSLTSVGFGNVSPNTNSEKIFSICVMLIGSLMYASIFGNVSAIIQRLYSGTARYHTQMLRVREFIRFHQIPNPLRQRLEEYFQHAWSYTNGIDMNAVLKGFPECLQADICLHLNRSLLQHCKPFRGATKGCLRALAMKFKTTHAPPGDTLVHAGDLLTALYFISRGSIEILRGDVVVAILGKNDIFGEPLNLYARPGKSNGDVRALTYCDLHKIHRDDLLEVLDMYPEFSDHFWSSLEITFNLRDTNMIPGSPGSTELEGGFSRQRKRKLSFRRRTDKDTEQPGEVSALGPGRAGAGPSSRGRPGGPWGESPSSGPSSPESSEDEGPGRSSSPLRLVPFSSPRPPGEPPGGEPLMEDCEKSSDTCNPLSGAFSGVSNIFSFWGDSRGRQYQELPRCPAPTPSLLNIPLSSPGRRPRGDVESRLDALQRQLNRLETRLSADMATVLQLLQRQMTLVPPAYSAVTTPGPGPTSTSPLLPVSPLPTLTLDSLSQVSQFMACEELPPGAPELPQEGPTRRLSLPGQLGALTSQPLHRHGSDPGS

[14] = target: Glutamate NMDA receptor; Grin1/Grin2c (Rattus norvegicus) (UniProt P35439+Q00961); assay: Antagonist activity at rat recombinant NR1/NR2C receptor expressed in Xenopus laevis oocytes assessed as inhibition of glutamate/glycine-induced current at 3 uM by two electrode voltage clamp method relative to control; assay type: functional, cell-based; conditions: Oocyte; how it was run: as §5
[15] = target: Glutamate NMDA receptor; GRIN1/GRIN2B (Homo sapiens, UniProt Q05586+Q13224); assay: Antagonist activity at human recombinant NR1/NR2B receptor expressed in frog oocytes assessed as inhibition of glutamate/glycine-induced current by two electrode voltage clamp method; assay type: functional, cell-based, Oocyte
How it was run: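 Human NR1/NR2B cRNA injected into Xenopus oocytes. Two-electrode voltage clamp at −40 mV, 23 °C, 2–7 d after injection. Glutamate/glycine (50–100 μM/30 μM) applied, then with 5–8 compound concentrations. Bath contains 10 μM EDTA; leak-corrected.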

Question: With `CS(=O)(=O)Nc1ccc(OCC(=O)NCCNc2ccc(Cl)c(Cl)c2)cc1` as the compound, how does the IC50 [1] read?
Answer: The IC50 was 107 µM.

Question: And the Papp (MDCK [2])?
Answer: The Papp was 1.8 ×10⁻⁶ cm/s.

Question: And the Papp (MDCK [3])?
Answer: Its Papp is 63.2 ×10⁻⁶ cm/s.

Question: And the inhibition [4]?
Answer: Its inhibition is “inactive”.

Question: What about the IC50 [5] of the same compound?
Answer: Its IC50 is 0.057 µM.

Question: What about the inhibition (Oocyte) of the same compound?
Answer: Its inhibition is “inactive”.

Question: And the % response [6]?
Answer: Its % response is 101%.

Question: What about the inhibition [7] of the same compound?
Answer: The inhibition was 78%.

Question: What about the % response [8] of the same compound?
Answer: The % response was 92%.

Question: What about the IC50 [9] of the same compound?
Answer: Its IC50 is 58 µM.

Question: And the inhibition [10]?
Answer: Its inhibition is “inactive”.

Question: And the inhibition [11]?
Answer: Its inhibition is 88%.

Question: What about the inhibition [12] of the same compound?
Answer: Its inhibition is “Active”.

Question: What about the % response [13] of the same compound?
Answer: The % response was 99%.

Question: And the inhibition at 10 µM (hERG (KCNH2))?
Answer: The inhibition at 10 µM was 43%.

Question: And the % response [14]?
Answer: The % response was 98%.

Question: And the IC50 [15]?
Answer: The IC50 was 0.054 µM.
